Screening results (PubChem)
FXIa inh 1536: human FXIa protease inhibitors, primary screen, biochemical, 1536-well; inhibition, % at 5 µM; actives 0.14% (n = 220,000); purified FXIa, Boc-Glu-Ala-Arg-AMC fluorogenic substrate; Coagulation factor XI (Homo sapiens), P03951;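 active = inhibition of at least 40%; inactive = inhibition below 40%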;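 also: fluorescence of freed AMC excited at 355 nm; 0% = enzyme without compound and 100% = no enzyme blank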
Thrombin inh: human alpha-thrombin inhibitors, primary screen, counter-screen for coagulation protease inhibitor project, biochemical, 1536-well, fluorogenic AMC substrate; Prothrombin (Homo sapiens), P00734; Boc-VPR-AMC fluorogenic substrate cleavage; inhibition, % at 5 µM; actives 0.26% (n = 220,000); AID 1046, 2008;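 active = inhibition at or above 40%; inactive = inhibition below 40%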;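 also: 0% = enzyme with no compound and 100% = wells without enzyme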
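Material: human alpha-thrombin protein. Incubation: reaction at ambient temperature. Technique: fluorescence of released AMC, ex 355 nm, em 460 nm. Control set: no-compound enzyme wells and no-enzyme blanks. Also added: Boc-VPR-AMC substrate, 15 µM final. Buffer or medium: pH 7.5 Tris (50 mM) with NaCl 150 mM, Tween 20 0.05%.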
Furin inh: human furin inhibitors, primary screen, biochemical, fluorescence intensity | actives 0.061% (n = 220,000) | AID 463115, 2010 | purified furin, fluorogenic substrate cleavage | inhibition, % at 20 µM or 30 µM; in the data active = inhibition above about 25%
KLK5 inh: human KLK5 protease inhibitors, primary screen, biochemical, 1536-well; AID 873, 2007; actives 0.59% (n = 210,000); inhibition, % at 5 µM; Kallikrein-5 (Homo sapiens), Q9Y337; recombinant hK5, fluorogenic AMC substrate cleavage;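 active = inhibition of 40% or more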;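 also: 0% = enzyme controls without compound and 100% = no-enzyme blanks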
Target sequence (Q9Y337 67-293 limits assumed): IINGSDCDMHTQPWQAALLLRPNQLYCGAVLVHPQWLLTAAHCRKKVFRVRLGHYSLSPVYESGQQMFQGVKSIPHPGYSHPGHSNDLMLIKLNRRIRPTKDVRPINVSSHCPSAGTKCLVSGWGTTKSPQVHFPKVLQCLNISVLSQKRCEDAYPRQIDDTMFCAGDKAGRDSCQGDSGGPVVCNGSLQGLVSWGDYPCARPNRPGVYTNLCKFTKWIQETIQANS
FXIIa inh: human FXIIa protease inhibitors, primary screen, biochemical, 1536-well; purified FXIIa, Boc-QGR-AMC fluorogenic substrate, 2 h; inhibition, % at 5 µM; actives 0.3% (n = 220,000); AID 800, 2007; in the data active = inhibition above about 40%;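 also: 0% = enzyme with no compound and 100% = blank without enzyme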
Calpain2 inh: inhibitors of pig calpain II, primary screen, biochemical, fluorogenic peptide substrate, 1536-well. purified calpain II, 30 min. inhibition, % at 16 µM. actives 0.37% (n = 220,000). AID 1236, 2008;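 active = inhibition above about 50%, limit read from the data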
The depositor's hits bear a star. Compounds with a hit are over-represented: about 1.4% of the library has one in this group of screens.

SMILES	FXIa inh 1536	Thrombin inh	Furin inh	KLK5 inh	FXIIa inh	Calpain2 inh
O=C(c1ccco1)N1N=C(c2ccc(Br)cc2)CC1(O)C(F)(F)F (stereo not given)	-2	-4	-11	2	7	32
Nc1nnc(-c2cccc([N+](=O)[O-])c2)o1	-18	-9	6	51*	2	7
CCCN(CCC)S(=O)(=O)c1ccc(C(=O)NNc2nc(-c3ccccc3)c3cc(Br)ccc3n2)cc1	66*	3	-30	-68	10	-50
CN(C)S(=O)(=O)c1ccc2c(c1)nc(CCC(=O)NCc1ccc(Cl)cc1)n2C	-1	5	-22	-2	6	51*
O=C(Nc1ccc(Br)cc1)Nc1ccccc1Cl	2	0	-17	1	5	-15
Cc1ccc(-n2nnnc2-c2ccccc2)cc1	-2	-18	-16	-5	-4	40
CCOC(=O)C1=C(CBr)NC(=O)NC1C (stereo not given)	-5	-5	-24	-5	4	-17
CS(=O)(=O)n1nc(-c2ccc(Cl)cc2)nc1N	-6	-11	-15	-2	5	19
Fc1ccc(Nc2ccc3ccccc3n2)c(F)c1	104*	36	2	47*	36	19
O=C1OC(Nc2ccc(Cl)cn2)c2ccccc21 (stereo not given)	-6	-6	-10	2	-2	-17
CC(C)(C)NC(=O)NC(=O)CN1CCN(c2ccc(O)cc2)CC1	-2	-7	-19	-6	4	74*
Cc1ccc(N/N=C2\CCS(=O)(=O)c3sccc32)cc1	1	-5	-21	6	8	54*
COc1ccc(C(=O)CSc2nc3ncccc3[nH]2)cc1OC	23	8	4	19	102*	18
C/C(=N\NS(=O)(=O)c1ccc(Cl)c([N+](=O)[O-])c1)c1cc2ccccc2o1	-7	-1	-18	1	1	-20
C=CCn1c(SCC(=O)Nc2cccc(C(=O)OC)c2)nnc1C(C)NC(=O)c1cccs1 (stereo not given)	16	19	-14	50*	35	17
Cc1ccc(NC(=S)N(CCCN2CCOCC2)Cc2cccnc2)cc1C	-2	-2	-23	1	6	-27
CCOC(=O)c1ccccc1NC(=S)N1CCN(C2CCCCC2)CC1	-3	-6	-8	1	5	-20
Cc1ccc(-c2csc3nc(SCC(N)=O)n(Cc4ccccc4)c(=O)c23)cc1	2	-8	-10	-13	4	8
COc1ccc(C(=O)c2cnc3cc4c(cc3c2C)OCO4)cc1	9	34	-6	74*	0	33
O=C(CCC1CCCN(C(=O)C2(c3ccccc3)CC2)C1)N1CCN(c2ccccn2)CC1 (stereo not given)	-4	96*	-32	0	9	-29
O=C(NCCc1ccc2c(c1)OCCO2)c1ccc([N+](=O)[O-])cc1Cl	11	4	-2	40*	10	14
Cc1ccc(CSc2nccc(-c3c(C)nc4ccccn34)n2)cc1	-10	-3	-12	-8	2	-223
CC(=O)c1sc2nc(-c3ccco3)ccc2c1N	0	-3	8	0	1	-34
COC(=O)c1ccc2nc(NC(=O)CSCC(=O)OCC(=O)c3ccccc3)sc2c1	6	-3	-8	-13	9	-21
O=C(Nc1nc(-c2ccncc2)cs1)c1ccc(F)cc1	-5	-9	-19	-2	7	0
